According to ChEMBL document CHEMBL4513216, “Probing the Open Global Health Chemical Diversity Library for Multistage-Active Starting Points for Next-Generation Antimalarials” (ACS Infect Dis, 2020):

assay: Toxicity liver stage against HepG2, at 10uM; assay type: cell-based; set-up: test concentration 10 uM, cell line HepG2-A16-CD81EGFP; settings: human, HepG2-A16-CD81EGFP cells; read-out: INHIBITION
How it was run: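 Uninfected HepG2-A16-CD81EGFP cells, 3 × 10^3 per well, 1536-well, plated on prespotted compound at 10 μM final, parasite-free screening media added to match infected plates; puromycin 10 μM positive, DMSO 0.5% negative; run in parallel with 48 h PbLuc assay at 37 °C, 5% CO2; viability by CellTiter-Glo luminescence, normalized to controls.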

**Q.** For CN1CCN(c2ccncc2S(=O)(=O)N2CCCCC2)CC1, which cytotoxicity at 10 µM is on record?
**A.** -6.84%

**Q.** Which cytotoxicity at 10 µM does the source give for CN1C(=O)CO[C@H](c2ccc(NC(=O)NC(C)(C)C)cc2)[C@H]1CO here?
**A.** -0.973%

**Q.** For Cc1cccc2c1nc1n2[C@@H](CNC(=O)c2cnccn2)COC1, which cytotoxicity at 10 µM is on record?
**A.** 6.54%

**Q.** For CN(C)[C@@H]1CO[C@H](CNC(=O)C2CCCC2)[C@H]1O, which cytotoxicity at 10 µM is on record?
**A.** -0.321%

**Q.** For CC(C)C[C@@H]1N[C@H](C(=O)NC2CCOCC2)Cc2c[nH]c3cccc1c23, which cytotoxicity at 10 µM is on record?
**A.** 8.24%

**Q.** Which cytotoxicity at 10 µM does the source give for CCCNc1ccc(C(=O)NCCc2cccc(OC)c2)cn1 here?
**A.** 0.267%

**Q.** For O=C1CCC(c2ccccc2)=NN1CN1CCCCCC1, which cytotoxicity at 10 µM is on record?
**A.** -86.3%

**Q.** With COc1ccc(CNC(=O)CCc2nnc3ccccn3c2=O)cc1 as the compound, how does the cytotoxicity at 10 µM read?
**A.** -13.5%

**Q.** With O=C(NC1CC1)C1CN(C(=O)c2cnccn2)C1 as the compound, how does the cytotoxicity at 10 µM read?
**A.** -10.2%

**Q.** For CN1CCCC(C(=O)N2CCC(Oc3ccccn3)CC2)C1 (configuration not stated), which cytotoxicity at 10 µM is on record?
**A.** -5.15%

**Q.** Which cytotoxicity at 10 µM does the source give for COCCN(Cc1ccoc1)S(=O)(=O)c1cccc(C(F)(F)F)c1 here?
**A.** 3.17%

**Q.** Which cytotoxicity at 10 µM does the source give for Cc1ccsc1C(=O)N1CC(C(=O)N2CCOCC2)C2(CCOCC2)C1 (configuration not stated) here?
**A.** 1.47%

**Q.** With CN(C)c1cccc(C(=O)N2CCn3c(nnc3C3CC3)C2)c1 as the compound, how does the cytotoxicity at 10 µM read?
**A.** 0.7%

**Q.** With CC(C)c1cc(Br)ccc1NC(=O)NCC(O)CO (configuration not stated) as the compound, how does the cytotoxicity at 10 µM read?
**A.** 9.45%

**Q.** For CCn1cnnc1CCNC(=O)c1ccc(Br)cc1F, which cytotoxicity at 10 µM is on record?
**A.** -29.7%

**Q.** Which cytotoxicity at 10 µM does the source give for Cc1ccc(OCc2cccc(C(=O)N(C)CCC#N)c2)cn1 here?
**A.** -3.3%

**Q.** Which cytotoxicity at 10 µM does the source give for CCC1CCCCN1C(=O)CCn1cnc2sccc2c1=O (configuration not stated) here?
**A.** -9.79%

**Q.** Which cytotoxicity at 10 µM does the source give for O=C(c1cc(F)cc(F)c1)N1CCC(O)(C(F)(F)F)CC1 here?
**A.** 7.08%

**Q.** With CC(NC(=O)NCCC(=O)OC(C)(C)C)c1nncn1C (configuration not stated) as the compound, how does the cytotoxicity at 10 µM read?
**A.** 2.49%

**Q.** Which cytotoxicity at 10 µM does the source give for O=c1c2sccc2ncn1CC(O)CN1CCOCC1 (configuration not stated) here?
**A.** 7.27%

**Q.** Which cytotoxicity at 10 µM does the source give for COCCNC(=O)Nc1ccc(C(=O)N2CCSCC2)cc1C here?
**A.** -2.13%

**Q.** With COc1ccc(S(=O)(=O)NC(=O)c2c(C)noc2C(C)C)cc1C as the compound, how does the cytotoxicity at 10 µM read?
**A.** 0.495%

**Q.** For CCCS(=O)(=O)NC1CCN(c2cccc(F)c2C#N)CC1, which cytotoxicity at 10 µM is on record?
**A.** -5.6%

**Q.** For O=C(NCc1ncc[nH]1)c1c(F)cccc1I, which cytotoxicity at 10 µM is on record?
**A.** -6.78%

**Q.** Which cytotoxicity at 10 µM does the source give for O=C(CSc1ccccc1)N1CCC(N2CCCCC2=O)CC1 here?
**A.** 11.2%

**Q.** With CCN(Cc1ccoc1)C(C(N)=O)c1ccc(Br)cc1 (configuration not stated) as the compound, how does the cytotoxicity at 10 µM read?
**A.** -5.5%

**Q.** For COCc1ccccc1C(=O)NS(=O)(=O)c1ccc2c(c1)CCC(=O)N2, which cytotoxicity at 10 µM is on record?
**A.** -1.74%

**Q.** For Cc1ccccc1OCCC(=O)N(C)Cc1c(C)noc1C, which cytotoxicity at 10 µM is on record?
**A.** -8.73%

**Q.** For CSC(C)C(=O)N1CCN(CC(C)(C)O)CC1 (configuration not stated), which cytotoxicity at 10 µM is on record?
**A.** -10.2%

**Q.** Which cytotoxicity at 10 µM does the source give for CC(=O)N1CCC[C@H]1C(=O)NCCCN(C(C)C)S(C)(=O)=O here?
**A.** -13%

**Q.** With Cc1ncsc1C(=O)NCCN1CCCCCC1=O as the compound, how does the cytotoxicity at 10 µM read?
**A.** 12.1%

**Q.** With Cc1ccccc1C(C)NC(=O)c1ccc(=O)n(C)c1 (configuration not stated) as the compound, how does the cytotoxicity at 10 µM read?
**A.** 4.31%

**Q.** For CS(=O)(=O)CCS(=O)(=O)Cc1cc(Cl)c2c(c1)OCCCO2, which cytotoxicity at 10 µM is on record?
**A.** -0.0261%

**Q.** With COc1ncccc1NC(=O)NC(CCCO)c1ccccc1 (configuration not stated) as the compound, how does the cytotoxicity at 10 µM read?
**A.** 11.2%

**Q.** For Cc1cc(F)ccc1N1CCCC(Nc2nccn3cnnc23)C1=O (configuration not stated), which cytotoxicity at 10 µM is on record?
**A.** -6.62%

**Q.** For Nc1cc2c(nn1)CCN(C(=O)c1csc(-c3cccs3)n1)C2, which cytotoxicity at 10 µM is on record?
**A.** -1.32%

**Q.** Which cytotoxicity at 10 µM does the source give for Cc1nsc(N2CCN(C(=O)Nc3ccc4[nH]ccc4c3)CC2)n1 here?
**A.** 4.52%

**Q.** Which cytotoxicity at 10 µM does the source give for CCc1nnc2n1CCN(C(=O)c1ccc3c(c1)NC(=O)CO3)C2 here?
**A.** 1.24%

**Q.** With CC(C)[C@H](Nc1cc(-c2ccncc2)nc2ccnn12)C(N)=O as the compound, how does the cytotoxicity at 10 µM read?
**A.** 0.782%

**Q.** Which cytotoxicity at 10 µM does the source give for Cc1n[nH]c(C)c1Sc1ccccc1NC(=O)N1CCOCC(O)C1 (configuration not stated) here?
**A.** -2.42%

**Q.** For CC(=O)NCCCc1ncnn1-c1cccc(Cl)c1, which cytotoxicity at 10 µM is on record?
**A.** 0.254%

**Q.** For CCN(Cc1ccncc1)C1CCCN(Cc2ccc(F)cc2OC)C1 (configuration not stated), which cytotoxicity at 10 µM is on record?
**A.** -3.73%

**Q.** With CCN(C)C[C@@H]1CN(C(=O)c2cc(C(F)(F)F)n[nH]2)C[C@@H]1CO as the compound, how does the cytotoxicity at 10 µM read?
**A.** -12.1%

**Q.** For CN1CCC(CNC(=O)Cc2ccc(N(C)C)cc2)CC1, which cytotoxicity at 10 µM is on record?
**A.** 6.8%

**Q.** For CN(Cc1csc(-c2ccccc2)n1)Cc1ncccc1C(=O)O, which cytotoxicity at 10 µM is on record?
**A.** 6.03%

**Q.** For CCn1nc(C)c(C(C)NC(=O)c2cccc(NCC(=O)O)c2)c1C (configuration not stated), which cytotoxicity at 10 µM is on record?
**A.** 3.04%

**Q.** With COCc1nc(NC(C)Cc2cc(C)n[nH]2)c2cnn(C)c2n1 (configuration not stated) as the compound, how does the cytotoxicity at 10 µM read?
**A.** -10%

**Q.** For Cc1cc(NCc2ccc(O)cc2)n2nc(C)cc2n1, which cytotoxicity at 10 µM is on record?
**A.** -0.881%

**Q.** For COc1cc(C(=O)O)cc(I)c1OCC(=O)NCCc1ccccc1, which cytotoxicity at 10 µM is on record?
**A.** -11.9%

**Q.** For CC(Cn1cncn1)NCCN1CCc2ccccc21 (configuration not stated), which cytotoxicity at 10 µM is on record?
**A.** -3.21%

**Q.** With COc1ccc(CNC(=O)CCN2C[C@@H](C)[C@](O)(C3CC3)C2)cc1 as the compound, how does the cytotoxicity at 10 µM read?
**A.** -12.5%

**Q.** Which cytotoxicity at 10 µM does the source give for COc1cccc([C@@H]2CN(C3CCCC3)C[C@H]2C(=O)O)c1 here?
**A.** -5.89%

**Q.** With Cc1ccsc1-c1nccn1CCS(C)(=O)=O as the compound, how does the cytotoxicity at 10 µM read?
**A.** 3.03%

**Q.** Which cytotoxicity at 10 µM does the source give for OC1(CN2CCCC2)COCCN(c2nccs2)C1 (configuration not stated) here?
**A.** -7.64%

**Q.** With C[C@@H]1CN(C(=O)CCN2CCCC2)CC[C@@]1(O)C1CCOCC1 as the compound, how does the cytotoxicity at 10 µM read?
**A.** -5.15%

**Q.** For COc1cccc(OCc2cc(C(=O)NC[C@H]3CCCN3)n[nH]2)c1, which cytotoxicity at 10 µM is on record?
**A.** -4.9%

**Q.** With COCCN1CCC(NCc2ccc(F)cc2F)C1 (configuration not stated) as the compound, how does the cytotoxicity at 10 µM read?
**A.** -2.67%

**Q.** With CCOCCCn1c(NC(=O)c2ccnc(C)n2)nc2ccccc21 as the compound, how does the cytotoxicity at 10 µM read?
**A.** -21.1%

**Q.** Which cytotoxicity at 10 µM does the source give for CCc1nc(C2CCCN2CC(=O)NCCc2ccsc2)no1 (configuration not stated) here?
**A.** -2.81%

**Q.** Which cytotoxicity at 10 µM does the source give for c1ncn(CC2CCCCN2Cc2cn3ccsc3n2)n1 (configuration not stated) here?
**A.** -13.9%

**Q.** With N#CC1(C(=O)N2CCN(Cc3cscn3)CC2)CCCCC1 as the compound, how does the cytotoxicity at 10 µM read?
**A.** -3.27%

**Q.** For CCc1noc(CN2CCCN(C(C)=O)CC2)n1, which cytotoxicity at 10 µM is on record?
**A.** -1.25%

**Q.** For CCn1cc(CN2CCCN(C(=O)c3ccc(C#N)cc3)CC2)cn1, which cytotoxicity at 10 µM is on record?
**A.** 1.8%

**Q.** For CCCc1nc(CN2CCCN(Cc3nccn3C)CC2)no1, which cytotoxicity at 10 µM is on record?
**A.** -3.33%

**Q.** For Cc1nc(C)n(CC2CN(CCCOc3ccc(F)cc3)CCO2)n1 (configuration not stated), which cytotoxicity at 10 µM is on record?
**A.** -4.26%

**Q.** Which cytotoxicity at 10 µM does the source give for OC(CNCCn1cccn1)c1ccc(Br)cc1 (configuration not stated) here?
**A.** -19.9%

**Q.** For Cc1nc(C)n(C2CCCN(C(=O)Cc3cn4ccccc4n3)C2)n1 (configuration not stated), which cytotoxicity at 10 µM is on record?
**A.** -18.3%

**Q.** Which cytotoxicity at 10 µM does the source give for O=C(CNCCn1cccn1)NCC1(c2ccccc2)CCOCC1 here?
**A.** -8.27%

**Q.** With CCOC1CCN(CC(=O)Nc2oc(C)c3c(C)n[nH]c(=O)c23)CC1 as the compound, how does the cytotoxicity at 10 µM read?
**A.** -14.4%

**Q.** With COc1ccccc1S(=O)(=O)Nc1ccc2c(C(=O)O)c[nH]c2c1 as the compound, how does the cytotoxicity at 10 µM read?
**A.** -11.1%

**Q.** Which cytotoxicity at 10 µM does the source give for CCOCC(O)CN1CCN(C(=O)Cc2ccccc2Cl)CC1 (configuration not stated) here?
**A.** -1.19%

**Q.** For NC(=O)c1cnn2c1NCC(CNCCc1ccco1)C2 (configuration not stated), which cytotoxicity at 10 µM is on record?
**A.** 1.46%

**Q.** With Cn1cc(-c2nc(CNCCn3cccn3)cs2)cn1 as the compound, how does the cytotoxicity at 10 µM read?
**A.** -13%

**Q.** Which cytotoxicity at 10 µM does the source give for CO[C@@H]1CC[C@H]2[C@H]1OCCN2Cc1ccc(F)cc1 here?
**A.** 1.82%

**Q.** For O=C(Nc1cccnc1)[C@H]1CO[C@H]2CCN(c3ncc(F)cn3)C[C@H]2C1, which cytotoxicity at 10 µM is on record?
**A.** -12.8%

**Q.** With CC[C@@H]1N(Cc2ccncc2)CCC[C@]12CCC(=O)N2CCOC as the compound, how does the cytotoxicity at 10 µM read?
**A.** 11.5%

**Q.** For Cc1ccc(CN2CC[C@H]3C[C@H](C(=O)N(C)C)O[C@H]3C2)cc1, which cytotoxicity at 10 µM is on record?
**A.** 1.94%

**Q.** With CN(C)[C@@H]1CN(Cc2ccoc2)C[C@@H]2CCCO[C@@H]21 as the compound, how does the cytotoxicity at 10 µM read?
**A.** 1.93%

**Q.** Which cytotoxicity at 10 µM does the source give for Cn1ccnc1CN1CCC2(CC(=O)N(c3cccc(F)c3)C2)C1 (configuration not stated) here?
**A.** 6.97%

**Q.** For COc1ccc(CNCC2(COc3cccnc3)C[C@@H](O)[C@@H](O)C2)cc1 (some centres not stated), which cytotoxicity at 10 µM is on record?
**A.** -57%

**Q.** For COc1ccc(OC)c(C2CCN(C(=O)C3CCC(O)CC3)C2)c1 (configuration not stated), which cytotoxicity at 10 µM is on record?
**A.** -1.65%

**Q.** For CCN(CC)c1ccc(C(=O)N2C[C@H]3CC[C@@H](C2)N(CCOC)C3)cc1, which cytotoxicity at 10 µM is on record?
**A.** -12.3%
